Assay results: publication PMC4124067 (International Journal of Nanomedicine, 2014)
Like-named read-outs stand apart in the source and are kept apart here.

Key:
[1] = system: orthotopic Lewis lung carcinoma; details: cited from earlier work
[2] = system: A549-luc-c8 human lung adenocarcinoma cells; experiment: MTT cytotoxicity assay; type: cell-based; details: 48 h
Procedure, shortened: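 A549-luc-c8 luciferase-expressing cells grown in RPMI 1640 with 10% FBS and antibiotic at 37°C, 5% CO2. Seeded at 5,000 cells per 100 μL medium per well. Free parent drug, conjugate nanoparticles or blank nanoparticles added across a concentration series for 48 h at 37°C. MTT then added for 3 h, dye dissolved in DMSO, A570 read. IC50 taken from survival plots; blank-particle IC50 expressed at drug-equivalent dose.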

[3] = system: tubulin; experiment: Tubulin polymerization assay; type: biochemical
Procedure, shortened: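 Kit-based assay: 3 mg/mL tubulin in 80 mM PIPES, pH 6.9, with glycerol, run at 37°C. Test compound at 10 and 34 μM, parent drug at 10 μM as positive control, plus untreated control. Polymerization followed as OD340, read once per minute for 60 min. Maximum rate (Vmax, mOD/min) and time to reach it taken from the curves.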

| SMILES | therapeutic effect ([1]; treatment starting on day 1) | therapeutic effect ([1]; treatment starting on day 10) | IC50 [2] | Vmax (maximum rate of tubulin polymerization) ([3]; 10 μM, 37°C, 3 mg/mL tubulin) | time at which Vmax was reached ([3]; 60 minute time course) |
| --- | --- | --- | --- | --- | --- |
| N.N.[Cl][Pt][Cl] [Cisplatin, cisplatin] | suppressed primary lung tumor growth and lymph node metastasis | failed to show any significant therapeutic effect | – | – | – |
| CC(=O)O[C@H]1C(=O)[C@@]2(C)[C@H]([C@H](OC(=O)c3ccccc3)[C@]3(O)C[C@H](OC(=O)[C@H](O)[C@@H](NC(=O)c4ccccc4)c4ccccc4)C(C)=C1C3(C)C)[C@]1(OC(C)=O)CO[C@@H]1C[C@@H]2O [PX, paclitaxel] | – | – | 5.3 ± 3.2 nM | 29.0±0.0 mOD/min | 0 to 3 min |
